Laboratory results published in ChEMBL document CHEMBL3120128, “Evaluation of intestinal permeability of vicenin-2 and lychnopholic acid from Lychnophora salicifolia (Brazilian arnicão) using Caco-2 cells” (J Nat Prod, 2014).
One block for each molecule: values may come before it.

How the values were obtained:
Caco-2 [1] = test: Cytotoxicity against human Caco2 cells at 50 to 200 uM relative to control; format: cell-based; details: caco-2, 200 µM
In short: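 Toxicity judged from TEER of Caco-2 monolayers, measured with an epithelial voltohmmeter before and after exposure. Compared against control monolayers in transport medium without compound.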

Caco-2 [2] = test: Apparent permeability from basolateral to apical side in human Caco2 cells in HBSS medium at 50 uM by HPLC-DAD analysis; format: ADME, cell-based; details: caco-2, 50 µM
Caco-2 [3] = test: Apparent permeability from apical to basolateral side in human Caco2 cells in HBSS medium at 50 uM by HPLC-DAD analysis; format: ADME, cell-based; details: caco-2, 50 µM
Caco-2 [4] = test: Apparent permeability from basolateral to apical side in human Caco2 cells in glucose free medium at 50 uM at pH 6.0 in apical side and pH 7.4 at basolateral side by HPLC-DAD analysis; format: ADME, cell-based; details: caco-2, pH 6, 50 µM
Caco-2 [5] = test: Apparent permeability from apical to basolateral side in human Caco2 cells in glucose free medium at 50 uM at pH 6.0 in apical side and pH 7.4 at basolateral side by HPLC-DAD analysis; format: ADME, cell-based; details: caco-2, pH 6, 50 µM
Caco-2 [6] = test: Apparent permeability from basolateral to apical side in human Caco2 cells in glucose free medium at 50 uM at pH 7.4 by HPLC-DAD analysis; format: ADME, cell-based; details: caco-2, pH 7.4, 50 µM
Caco-2 [7] = test: Apparent permeability from apical to basolateral side in human Caco2 cells in glucose free medium at 50 uM at pH 7.4 by HPLC-DAD analysis; format: ADME, cell-based; details: caco-2, pH 7.4, 50 µM
Caco-2 [8] = test: Apparent permeability from basolateral to apical side in human Caco2 cells in low glucose medium at 50 uM at pH 7.4 by HPLC-DAD analysis; format: ADME, cell-based; details: caco-2, pH 7.4, 50 µM
Caco-2 [9] = test: Apparent permeability from apical to basolateral side in human Caco2 cells in low glucose medium at 50 uM at pH 7.4 by HPLC-DAD analysis; format: ADME, cell-based; details: caco-2, pH 7.4, 50 µM
Caco-2 [10] = test: Apparent permeability from basolateral to apical side in human Caco2 cells in glucose rich medium at 50 to 100 uM at pH 7.4 by HPLC-DAD analysis; format: ADME, cell-based; details: caco-2, pH 7.4, 100 µM
Caco-2 [11] = test: Apparent permeability from apical to basolateral side in human Caco2 cells in glucose rich medium at 50 to 100 uM at pH 7.4 by HPLC-DAD analysis; format: ADME, cell-based; details: caco-2, pH 7.4, 100 µM
[12] = Lipophilicity, log P of the compound by micellar chromatography; format: physicochemical
[13] = Stability of the compound at 25 degC by HPLC-DAD analysis; format: physicochemical
Caco-2 [14] = test: Apparent permeability from apical to basolateral side in human Caco2 cells in glucose rich medium at 50 to 100 uM at pH 7.4 by HPLC-DAD analysis; details: caco-2, pH 7.4, 100 µM
[15] = Efflux ratio of apparent permeability from basolateral to apical side to apical to basolateral side in human Caco2 cells at 25 uM at pH 7.4 by HPLC-DAD analysis; format: ADME, cell-based; details: Caco-2, pH 7.4
In short: (§1)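 Glucose-rich transport medium (25 mM glucose), pH 7.4 in both apical and basolateral compartments, donor concentration 25 or 50 μM. Papp = (ΔQ/Δt)/(A·C0), from the linear appearance rate on the receiver side. Ratios are calculated as Papp A→B/Papp B→A and Papp B→A/Papp A→B.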

Caco-2 [16] = test: Efflux ratio of apparent permeability from apical to basolateral side to basolateral to apical side in human Caco2 cells at 25 uM at pH 7.4 by HPLC-DAD analysis; format: ADME, cell-based; details: caco-2, pH 7.4, 25 µM; in short: as §1
[17] = Apparent permeability from basolateral to apical side in human Caco2 cells at 25 uM at pH 7.4 by HPLC-DAD analysis; format: ADME, cell-based; details: Caco-2, pH 7.4
[18] = Apparent permeability from apical to basolateral side in human Caco2 cells at 25 uM at pH 7.4 after 30 mins by HPLC-DAD analysis; format: ADME, cell-based; details: Caco-2, pH 7.4
[19] = Efflux ratio of apparent permeability from basolateral to apical side to apical to basolateral side in human Caco2 cells at 50 uM at pH 7.4 by HPLC-DAD analysis; format: ADME, cell-based; details: Caco-2, pH 7.4; in short: as §1
Caco-2 [20] = test: Efflux ratio of apparent permeability from apical to basolateral side to basolateral to apical side in human Caco2 cells at 50 uM at pH 7.4 by HPLC-DAD analysis; format: ADME, cell-based; details: caco-2, pH 7.4, 50 µM; in short: as §1
[21] = Apparent permeability from basolateral to apical side in human Caco2 cells at 50 uM at pH 7.4 by HPLC-DAD analysis; format: ADME, cell-based; details: Caco-2, pH 7.4
[22] = Apparent permeability from apical to basolateral side in human Caco2 cells at 50 uM at pH 7.4 after 30 mins by HPLC-DAD analysis; format: ADME, cell-based; details: Caco-2, pH 7.4
Caco-2 [23] = test: Cellular uptake in human Caco2 cells; format: ADME, cell-based
Caco-2 [24] = test: Apparent permeability from basolateral to apical side in human Caco2 cells in glucose free medium at 25 uM at pH 6.0 in apical side and pH 7.4 at basolateral side by HPLC-DAD analysis; format: ADME, cell-based; details: caco-2, pH 6, 25 µM
Caco-2 [25] = test: Apparent permeability from apical to basolateral side in human Caco2 cells in glucose free medium at 25 uM at pH 6.0 in apical side and pH 7.4 at basolateral side by HPLC-DAD analysis; format: ADME, cell-based; details: caco-2, pH 6, 25 µM

permeability (Caco-2 [2]): impermeable
permeability (Caco-2 [3]): impermeable
permeability (Caco-2 [4]): impermeable
permeability (Caco-2 [5]): impermeable
permeability (Caco-2 [6]): impermeable
permeability (Caco-2 [7]): impermeable
permeability (Caco-2 [8]): impermeable
permeability (Caco-2 [9]): impermeable
permeability (Caco-2 [10]): impermeable
permeability (Caco-2 [11]): impermeable
logP [12]: -4.31
Stability [13]: 99%
permeability (Caco-2 [14]): impermeable
SMILES: O=c1cc(-c2ccc(O)cc2)oc2c([C@@H]3O[C@H](CO)[C@@H](O)[C@H](O)[C@H]3O)c(O)c([C@@H]3O[C@H](CO)[C@@H](O)[C@H](O)[C@H]3O)c(O)c12
Activity (Caco-2 [1]): Non-toxic

efflux ratio at 25 µM [15]: 0.94
Ratio (Caco-2 [16]): 1.06
Papp B→A at 25 µM [17]: 4.41 ×10⁻⁶ cm/s
Papp A→B at 0.5 h, 25 µM [18]: 4.68 ×10⁻⁶ cm/s
efflux ratio at 50 µM [19]: 1.02
Ratio (Caco-2 [20]): 0.97
Papp B→A at 50 µM [21]: 4.17 ×10⁻⁶ cm/s
Papp A→B at 0.5 h, 50 µM [22]: 4.07 ×10⁻⁶ cm/s
Stability [13]: 98%
SMILES: C=C1CC/C=C(/C(=O)O)C[C@H](O)[C@@H]2[C@@H]1CC2(C)C
Activity (Caco-2 [1]): Non-toxic

Drug uptake (Caco-2 [23]): Active
permeability (Caco-2 [24]): impermeable
permeability (Caco-2 [25]): impermeable
SMILES: O=c1cc(-c2ccc(O)cc2)oc2cc(O)cc(O)c12 [APIGENIN]
